From ChEMBL document CHEMBL5653631, “A Potent and Selective ULK1 Inhibitor Suppresses Autophagy and Sensitizes Cancer Cells to Nutrient Stress” (iScience, 2018)
One block for each molecule: values may come before it.

How the values were obtained:
[1] = molecular target: T1, MAP kinase-activated protein kinase 5 (Homo sapiens) (UniProt Q8IW41); experiment: Inhibition of human recombinant MAPKAPK5 at 500 nM related to control ULK1
T1 sequence (whole entry): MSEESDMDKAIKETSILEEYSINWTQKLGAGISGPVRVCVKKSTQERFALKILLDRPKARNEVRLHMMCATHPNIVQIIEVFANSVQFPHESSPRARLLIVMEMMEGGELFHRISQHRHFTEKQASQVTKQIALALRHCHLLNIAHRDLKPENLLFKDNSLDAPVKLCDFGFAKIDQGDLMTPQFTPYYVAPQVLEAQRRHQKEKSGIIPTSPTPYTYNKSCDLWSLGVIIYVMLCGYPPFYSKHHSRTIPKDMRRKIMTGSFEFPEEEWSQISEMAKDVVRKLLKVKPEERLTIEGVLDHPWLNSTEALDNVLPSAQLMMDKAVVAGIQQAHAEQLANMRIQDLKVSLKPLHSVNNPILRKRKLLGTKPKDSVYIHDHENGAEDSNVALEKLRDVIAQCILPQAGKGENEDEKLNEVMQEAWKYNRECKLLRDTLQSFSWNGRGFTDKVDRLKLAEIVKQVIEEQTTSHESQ

[2] = molecular target: T2, Serine/threonine-protein kinase BRSK2 (Homo sapiens) (UniProt Q8IWQ3); experiment: Inhibition of human recombinant BRSK2 at 15 nM related to control ULK1
T2 sequence (whole entry): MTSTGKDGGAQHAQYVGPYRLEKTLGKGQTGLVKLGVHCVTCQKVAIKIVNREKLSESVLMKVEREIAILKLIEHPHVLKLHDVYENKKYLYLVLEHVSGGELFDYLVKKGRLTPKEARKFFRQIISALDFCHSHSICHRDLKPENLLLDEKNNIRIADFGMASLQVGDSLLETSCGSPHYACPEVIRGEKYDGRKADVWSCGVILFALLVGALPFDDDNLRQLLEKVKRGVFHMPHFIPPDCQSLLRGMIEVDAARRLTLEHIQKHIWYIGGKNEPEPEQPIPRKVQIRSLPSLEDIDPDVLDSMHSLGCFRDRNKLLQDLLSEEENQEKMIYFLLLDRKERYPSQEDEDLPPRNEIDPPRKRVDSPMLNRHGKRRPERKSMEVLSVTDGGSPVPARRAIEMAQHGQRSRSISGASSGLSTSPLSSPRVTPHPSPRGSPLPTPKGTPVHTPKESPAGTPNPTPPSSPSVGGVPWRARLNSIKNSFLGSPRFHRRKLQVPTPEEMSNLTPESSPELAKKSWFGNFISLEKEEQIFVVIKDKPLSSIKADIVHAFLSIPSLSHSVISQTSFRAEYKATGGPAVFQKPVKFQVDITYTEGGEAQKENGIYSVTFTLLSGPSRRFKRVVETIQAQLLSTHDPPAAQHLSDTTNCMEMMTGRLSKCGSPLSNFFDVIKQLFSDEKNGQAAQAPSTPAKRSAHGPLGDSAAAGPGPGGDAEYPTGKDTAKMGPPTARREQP
How it was run: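 Recombinant human kinase panel (327 kinases) run as radiometric activity assays, each kinase in duplicate at one compound concentration. Activity remaining expressed relative to vehicle control; percent inhibition taken as 100% minus % activity remaining.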

[3] = molecular target: 5'-AMP-activated protein kinase catalytic subunit alpha-1 (Homo sapiens) (UniProt Q13131); experiment: Inhibition of human recombinant AMPKa1 at 40 nM in presence of ATP by radiometric assay relative to control
How it was run: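 Panel of 327 recombinant human kinases, each assayed in vitro by radiometric activity assay in duplicate at a single inhibitor concentration per compound, chosen with reference to its ULK1 inhibition. Activity remaining was expressed as percent of vehicle control, and percent inhibition was calculated as 100 minus percent activity remaining.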

[4] = molecular target: T3, Serine/threonine-protein kinase Nek1 (Homo sapiens) (UniProt Q96PY6); experiment: Inhibition of human recombinant NEK1 at 40 nM in presence of ATP by radiometric assay relative to control
T3 sequence (whole entry): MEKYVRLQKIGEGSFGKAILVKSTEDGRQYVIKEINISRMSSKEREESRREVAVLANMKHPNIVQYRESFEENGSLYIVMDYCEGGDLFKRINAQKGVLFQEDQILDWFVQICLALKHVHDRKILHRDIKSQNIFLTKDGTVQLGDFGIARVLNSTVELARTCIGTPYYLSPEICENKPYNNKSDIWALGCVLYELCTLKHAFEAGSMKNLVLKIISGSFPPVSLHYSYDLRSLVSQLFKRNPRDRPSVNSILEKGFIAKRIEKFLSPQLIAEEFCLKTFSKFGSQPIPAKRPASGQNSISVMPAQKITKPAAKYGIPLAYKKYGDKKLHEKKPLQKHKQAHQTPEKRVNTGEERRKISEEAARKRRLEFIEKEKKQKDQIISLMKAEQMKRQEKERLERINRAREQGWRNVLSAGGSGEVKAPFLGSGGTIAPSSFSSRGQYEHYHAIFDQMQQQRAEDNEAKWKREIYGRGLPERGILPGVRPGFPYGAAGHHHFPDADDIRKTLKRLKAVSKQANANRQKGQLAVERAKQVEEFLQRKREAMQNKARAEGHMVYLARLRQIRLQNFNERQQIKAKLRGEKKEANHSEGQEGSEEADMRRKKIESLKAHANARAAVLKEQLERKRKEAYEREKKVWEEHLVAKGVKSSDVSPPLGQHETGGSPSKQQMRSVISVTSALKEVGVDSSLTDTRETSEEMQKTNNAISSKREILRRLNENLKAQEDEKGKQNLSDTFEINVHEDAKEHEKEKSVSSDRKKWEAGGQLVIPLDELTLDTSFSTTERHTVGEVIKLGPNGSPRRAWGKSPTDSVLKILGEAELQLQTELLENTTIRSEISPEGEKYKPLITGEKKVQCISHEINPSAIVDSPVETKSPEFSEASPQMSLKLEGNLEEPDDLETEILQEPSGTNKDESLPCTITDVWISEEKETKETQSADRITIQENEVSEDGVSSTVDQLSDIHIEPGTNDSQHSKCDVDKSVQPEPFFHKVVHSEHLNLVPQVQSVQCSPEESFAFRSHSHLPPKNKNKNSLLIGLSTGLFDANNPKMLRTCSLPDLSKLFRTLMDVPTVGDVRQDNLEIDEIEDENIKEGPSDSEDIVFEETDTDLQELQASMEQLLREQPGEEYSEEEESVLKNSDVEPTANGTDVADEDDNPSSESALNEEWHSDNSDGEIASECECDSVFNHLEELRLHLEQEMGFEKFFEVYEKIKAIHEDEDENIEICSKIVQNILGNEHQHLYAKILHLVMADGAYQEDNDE

Chain of 5'-AMP-activated protein kinase catalytic subunit alpha-1 (Homo sapiens) (Q13131 whole entry, looked up): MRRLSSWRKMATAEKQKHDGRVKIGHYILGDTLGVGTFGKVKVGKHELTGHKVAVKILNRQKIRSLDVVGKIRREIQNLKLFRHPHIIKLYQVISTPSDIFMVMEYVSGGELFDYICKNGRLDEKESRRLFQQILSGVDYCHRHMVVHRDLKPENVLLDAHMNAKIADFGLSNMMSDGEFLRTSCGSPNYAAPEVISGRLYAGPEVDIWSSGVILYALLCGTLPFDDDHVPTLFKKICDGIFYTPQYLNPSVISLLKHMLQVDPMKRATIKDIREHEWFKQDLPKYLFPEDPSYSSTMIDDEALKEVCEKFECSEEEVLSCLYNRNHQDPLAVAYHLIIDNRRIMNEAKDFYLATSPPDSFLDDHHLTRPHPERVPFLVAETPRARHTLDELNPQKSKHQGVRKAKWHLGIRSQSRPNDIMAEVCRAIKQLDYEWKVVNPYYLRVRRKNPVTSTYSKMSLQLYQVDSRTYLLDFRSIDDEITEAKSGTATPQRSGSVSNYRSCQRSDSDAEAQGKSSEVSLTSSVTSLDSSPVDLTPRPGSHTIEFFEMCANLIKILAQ

fold change (FC) [1]: 0
Compound: CNC(=O)c1ccccc1Oc1nc(Nc2cc(OC)c(OC)c(OC)c2)ncc1Br

fold change (FC) [2]: 0.28
Compound: CC(C)[C@H](NC(=O)c1cc(-c2cnn3cc(-c4ccc(OCCN5CCCCC5)cc4)cnc23)cs1)C(F)(F)F

inhibition [3]: 8%
inhibition [4]: 0%
Compound: O=C(N[C@@H](C1CC1)C(F)(F)F)c1cc(-c2cnn3cc(-c4ccc(F)cc4)cnc23)cs1
